According to paper PMC2922442 (Biochimica et biophysica acta, 2010):
Where “and” joins values, the source holds several entries; their conditions need not be identical. Equal entries are not always repeated. Where two headings read alike, the source gives them in different places.

Legend:
wild type cytochrome bo3 [1] = target: T1, wild type cytochrome bo3 (Escherichia coli, UniProt P0ABI8); assay: steady state ubiquinol-1 oxidase activity; type: biochemical, E. coli; conditions: for pattern of inhibition: double-reciprocal plot vs ubiquinol-1
wild type cytochrome bo3 [2] = target: T1, wild type cytochrome bo3; assay: EPR of the semiquinone formed at the QH-site; type: biochemical, E. coli; conditions: excess (5-fold) of inhibitor
How it was run: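 Continuous-wave X-band EPR of wild-type enzyme purified in dodecylmaltoside, carrying bound ubiquinone-8 at the QH site. Enzyme was incubated with a 5-fold excess of test compound, at 50 μM enzyme in one series. Sample preparation followed earlier published methods.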

cytochrome bo3 R257Q [3] = target: T2, cytochrome bo3 R257Q (Escherichia coli, UniProt P0ABI8, R257Q); assay: steady state ubiquinol-1 oxidase activity; type: biochemical, E. coli; conditions: read-out: KM UQ1H2
cytochrome bo3 W^II136A [4] = target: cytochrome bo3 W^II136A (Escherichia coli, UniProt P0ABI8+P0ABJ1, W136A); assay: steady state ubiquinol-1 oxidase activity; type: biochemical, E. coli; conditions: read-out: KM UQ1H2
cytochrome bo3 D188A [5] = target: T3, cytochrome bo3 D188A (Escherichia coli, UniProt P0ABI8, D188A); assay: steady state ubiquinol-1 oxidase activity; type: biochemical, E. coli; conditions: read-out: KM UQ1H2
cytochrome bo3 D188N [6] = target: T4, cytochrome bo3 D188N (Escherichia coli, UniProt P0ABI8, D188N); assay: steady state ubiquinol-1 oxidase activity; type: biochemical, E. coli; conditions: read-out: KM UQ1H2
wild type cytochrome bo3 [7] = target: T1, wild type cytochrome bo3; assay: HQNO binding monitored by fluorescence anisotropy; parameters: species or system E. coli; conditions: for Kd: read-out: Kd HQNO
cytochrome bo3 H98S = cytochrome bo3 H98S (Escherichia coli, UniProt P0ABI8, H98S); assay: HQNO binding monitored by fluorescence anisotropy; parameters: species or system E. coli; conditions: read-out: Kd HQNO
cytochrome bo3 D188N [8] = target: T4, cytochrome bo3 D188N; assay: HQNO binding monitored by fluorescence anisotropy; parameters: species or system E. coli; conditions: read-out: Kd HQNO
cytochrome bo3 R257Q [9] = target: T2, cytochrome bo3 R257Q; assay: HQNO binding monitored by fluorescence anisotropy; parameters: species or system E. coli; conditions: read-out: Kd HQNO
cytochrome bo3 D188A [10] = target: T3, cytochrome bo3 D188A; assay: HQNO binding monitored by fluorescence anisotropy; parameters: species or system E. coli; conditions: read-out: Kd HQNO
cytochrome bo3 W^II136A [11] = target: cytochrome bo3 W^II136A (Escherichia coli, UniProt P0ABI8); assay: HQNO binding monitored by fluorescence anisotropy; parameters: species or system E. coli; conditions: read-out: Kd HQNO
[12] = target: wild type cytochrome bo3 (no bound Q8) (Escherichia coli, UniProt P0ABI8); assay: HQNO binding monitored by fluorescence anisotropy; parameters: species or system E. coli; conditions: read-out: Kd HQNO
How it was run: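 Quinone-free enzyme was made by diluting ≥50-fold into 50 mM K2HPO4, 0.1% Triton X-100, pH 8.3, and binding to Ni-NTA for several hours at 4 °C. It was washed into dodecylmaltoside, eluted with 100 mM imidazole and dialysed. Enzyme was titrated into pH 8.3 dodecylmaltoside buffer holding fixed 1 μM test compound. Anisotropy was read at ex 341/em 480 nm against a ligand-free control, and fit with an independent-sites model.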

T1 sequence (P0ABJ1 25-315): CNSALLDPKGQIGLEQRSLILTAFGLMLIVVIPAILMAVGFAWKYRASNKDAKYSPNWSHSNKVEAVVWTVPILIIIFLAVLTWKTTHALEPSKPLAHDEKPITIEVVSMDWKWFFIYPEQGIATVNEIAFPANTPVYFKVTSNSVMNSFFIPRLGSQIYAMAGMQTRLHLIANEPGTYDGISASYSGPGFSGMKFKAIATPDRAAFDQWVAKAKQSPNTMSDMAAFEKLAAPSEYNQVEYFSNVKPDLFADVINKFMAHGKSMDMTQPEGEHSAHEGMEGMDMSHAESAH
T1 sequence (P0ABJ3 whole entry, further chain): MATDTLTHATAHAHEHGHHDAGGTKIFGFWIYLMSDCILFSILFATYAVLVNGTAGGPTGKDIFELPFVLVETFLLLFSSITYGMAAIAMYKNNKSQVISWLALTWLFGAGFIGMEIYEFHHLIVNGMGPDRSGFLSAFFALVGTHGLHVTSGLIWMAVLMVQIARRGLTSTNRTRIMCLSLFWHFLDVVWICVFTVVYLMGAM
T1 sequence (P0ABJ6 whole entry, further chain): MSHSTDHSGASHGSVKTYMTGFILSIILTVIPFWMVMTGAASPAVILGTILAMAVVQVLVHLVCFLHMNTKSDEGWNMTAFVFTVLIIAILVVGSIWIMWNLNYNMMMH
T1 sequence (P0ABI8 whole entry): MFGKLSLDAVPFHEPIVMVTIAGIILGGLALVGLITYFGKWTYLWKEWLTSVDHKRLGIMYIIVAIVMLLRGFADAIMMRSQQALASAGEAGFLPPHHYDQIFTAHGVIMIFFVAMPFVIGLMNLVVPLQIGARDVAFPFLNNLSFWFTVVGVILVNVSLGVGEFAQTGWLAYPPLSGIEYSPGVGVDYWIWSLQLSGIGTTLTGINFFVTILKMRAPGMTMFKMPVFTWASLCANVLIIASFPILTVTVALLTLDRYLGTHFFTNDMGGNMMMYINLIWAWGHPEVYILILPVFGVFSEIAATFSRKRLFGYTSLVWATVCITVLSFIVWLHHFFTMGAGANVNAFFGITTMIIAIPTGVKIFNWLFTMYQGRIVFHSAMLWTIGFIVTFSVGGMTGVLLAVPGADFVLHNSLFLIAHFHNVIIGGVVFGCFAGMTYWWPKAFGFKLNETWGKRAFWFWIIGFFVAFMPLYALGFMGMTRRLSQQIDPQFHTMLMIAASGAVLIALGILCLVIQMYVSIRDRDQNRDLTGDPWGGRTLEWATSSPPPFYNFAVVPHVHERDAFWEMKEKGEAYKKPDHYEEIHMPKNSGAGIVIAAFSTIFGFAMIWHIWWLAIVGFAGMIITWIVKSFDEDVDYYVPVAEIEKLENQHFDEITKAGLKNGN
T3 sequence (P0ABI8 whole entry D188A): as the sequence (P0ABI8 whole entry) above, with D188A counted along it
T3 sequence (P0ABJ6 whole entry, further chain): as the sequence (P0ABJ6 whole entry, further chain) above
T3 sequence (P0ABJ3 whole entry, stated change not applied, further chain): as the sequence (P0ABJ3 whole entry, further chain) above
T3 sequence (P0ABJ1 25-315, further chain): as the sequence (P0ABJ1 25-315) above
T2 sequence (P0ABJ1 25-315): as above
T2 sequence (P0ABI8 whole entry R257Q): as the sequence (P0ABI8 whole entry) above, with R257Q counted along it
T2 sequence (P0ABJ3 whole entry, further chain): as the sequence (P0ABJ3 whole entry, further chain) above
T2 sequence (P0ABJ6 whole entry, further chain): as the sequence (P0ABJ6 whole entry, further chain) above
T4 sequence (P0ABI8 whole entry D188N): as the sequence (P0ABI8 whole entry) above, with D188N counted along it
T4 sequence (P0ABJ3 whole entry, stated change not applied, further chain): as the sequence (P0ABJ3 whole entry, further chain) above
T4 sequence (P0ABJ6 whole entry, further chain): as the sequence (P0ABJ6 whole entry, further chain) above
T4 sequence (P0ABJ1 25-315, further chain): as the sequence (P0ABJ1 25-315) above
Chain of wild type cytochrome bo3 (no bound Q8) (P0ABJ3 whole entry): as the sequence (P0ABJ3 whole entry, further chain) above
Chain of wild type cytochrome bo3 (no bound Q8) (P0ABJ1 25-315, further chain): as the sequence (P0ABJ1 25-315) above
Chain of wild type cytochrome bo3 (no bound Q8) (P0ABI8 whole entry): as the sequence (P0ABI8 whole entry) above
Chain of wild type cytochrome bo3 (no bound Q8) (P0ABJ6 whole entry, further chain): as the sequence (P0ABJ6 whole entry, further chain) above
Chain of cytochrome bo3 W^II136A (Escherichia coli, UniProt P0ABI8) (P0ABJ6 whole entry): as the sequence (P0ABJ6 whole entry, further chain) above
Chain of cytochrome bo3 W^II136A (Escherichia coli, UniProt P0ABI8) (P0ABJ3 whole entry, further chain): as the sequence (P0ABJ3 whole entry, further chain) above
Chain of cytochrome bo3 W^II136A (Escherichia coli, UniProt P0ABI8) (P0ABI8 whole entry): as the sequence (P0ABI8 whole entry) above
Chain of cytochrome bo3 W^II136A (Escherichia coli, UniProt P0ABI8) (P0ABJ1 25-315 W136A, further chain): as the sequence (P0ABJ1 25-315) above, with W112A counted along it
Chain of cytochrome bo3 W^II136A (Escherichia coli, UniProt P0ABI8+P0ABJ1, W136A) (P0ABI8 whole entry): as the sequence (P0ABI8 whole entry) above
Chain of cytochrome bo3 W^II136A (Escherichia coli, UniProt P0ABI8+P0ABJ1, W136A) (P0ABJ6 whole entry, further chain): as the sequence (P0ABJ6 whole entry, further chain) above
Chain of cytochrome bo3 W^II136A (Escherichia coli, UniProt P0ABI8+P0ABJ1, W136A) (P0ABJ1 25-315 W136A): as the sequence (P0ABJ1 25-315) above, with W112A counted along it
Chain of cytochrome bo3 W^II136A (Escherichia coli, UniProt P0ABI8+P0ABJ1, W136A) (P0ABJ3 whole entry, further chain): as the sequence (P0ABJ3 whole entry, further chain) above
Chain of cytochrome bo3 H98S (P0ABI8 whole entry H98S): as the sequence (P0ABI8 whole entry) above, with H98S counted along it
Chain of cytochrome bo3 H98S (P0ABJ3 whole entry, further chain): as the sequence (P0ABJ3 whole entry, further chain) above
Chain of cytochrome bo3 H98S (P0ABJ6 whole entry, further chain): as the sequence (P0ABJ6 whole entry, further chain) above
Chain of cytochrome bo3 H98S (P0ABJ1 25-315, further chain): as the sequence (P0ABJ1 25-315) above

With `CCCCCCCCCCc1c(C)c(=O)c2ccccc2n1O` [AC1-10, aurachin C1-10] the pattern of inhibition (wild type cytochrome bo3 [1]) was “competitive” and the “effect on formation of the semiquinone at the QH-site (EPR signal)” value (wild type cytochrome bo3 [2]) was “prevents formation of the semiquinone EPR signal”.

In the case of `COc1c(O)c(C)c(CC=C(C)C)c(O)c1OC` [UQ1H2, ubiquinol-1], the Km (wild type cytochrome bo3 [1]; read-out: KM UQ1H2, wild type) is reported as 53 µM, the Km (cytochrome bo3 R257Q [3]) is reported as 60 µM and the Km (cytochrome bo3 W^II136A [4]) is reported as 63 µM. For the same molecule, the Km (cytochrome bo3 D188A [5]) was 56 µM and the Km (cytochrome bo3 D188N [6]) was 52 µM.

Work on `CCCCCCCc1cc(=O)c2ccccc2n1O` [HQNO] yielded a Kd (wild type cytochrome bo3 [7]; wild type + 300 μM Q1) of 4.1 µM, a Kd (wild type cytochrome bo3 [7]; wild type + 1500 μM Q1) of 6.8 µM and a Kd (wild type cytochrome bo3 [7]; wild type, one equivalent of ubiquinone-8 bound, 1 μM HQNO, pH 8.3) of 4 µM. For the same molecule, the “number of HQNO binding sites (best fit, independent sites model)” value (wild type cytochrome bo3 [7]; wild type with ubiquinone-8 bound) was 1.1 and 1, the pattern of inhibition (wild type cytochrome bo3 [1]) was “noncompetitive” and the Ki (wild type cytochrome bo3 [1]; read-out: Ki, inhibition of ubiquinol-1 oxidase activity by HQNO, coupled assay, enzyme with ubiquinone-8 bound to the QH site) was 0.74 µM. For the same molecule, the Kd (cytochrome bo3 H98S) was 3.6 µM, the “effect on formation of the semiquinone at the QH-site (EPR signal)” value (wild type cytochrome bo3 [2]) was “prevents formation of the semiquinone” and the Kd (cytochrome bo3 D188N [8]) was 4 µM. For the same molecule, the Kd (cytochrome bo3 R257Q [9]) was 4 µM, the Kd (cytochrome bo3 D188A [10]) was 5 µM and the Kd (cytochrome bo3 W^II136A [11]) was 4.1 µM. For the same molecule, the Kd [12] was 5.8 µM.
